We go through four compounds from ChEMBL document CHEMBL1147538, “Antibacterial activity of glycine betaine analogues: involvement of osmoporters” (Bioorg Med Chem Lett, 2004).

Assay type in all cases: functional, organism-based
Assay [1] concerns Serratia marcescens. Description: Effect (1 mM) on Serratia marcescens growth under stressing conditions; Expressed as absorbance (OD) at 570 nm; Control 1.03 nm. An outline of the steps:
(§1)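 Aerobic culture in a defined classic medium (M63, M9, SMM or LAS, chosen per species). Hyperosmotic stress was imposed with NaCl at 0.3–0.5 M final, set by each bacterium's salt tolerance. Each betaine analogue was added at 1 mM. Bacterial yield was read as absorbance at 570 nm and compared with a control culture without analogue.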

Assay [2] has as its system Bacillus subtilis. Description: Effect (1 mM) on Bacillus subtilis growth under stressing conditions; Expressed as absorbance (OD) at 570 nm; Control 3.20 nm. In short, it runs like this: as §1
Assay [3] deals with Dickeya chrysanthemi. Description: Effect (1 mM) on Erwinia chrysanthemi growth under stressing conditions; Expressed as absorbance (OD) at 570 nm; Control 1.97 nm. An outline of the steps:
as §1

In assay [4] the test system is Corynebacterium glutamicum. Description: Effect (1 mM) on Corynebacterium glutamicum growth under stressing conditions; Expressed as absorbance (OD) at 570 nm; Control 0.87 nm. An outline of the steps: as §1
Assay [5] has as its system Aeromonas hydrophila. Put plainly: Effect (1 mM) on Aeromonas hydrophila growth under stressing conditions; Expressed as absorbance (OD) at 570 nm; Control 1.65 nm. An outline of the steps:
as §1

In assay [6] the test system is Acinetobacter baumannii. Description: Effect (1 mM) on Acinetobacter baumannii growth under stressing conditions; Expressed as absorbance (OD) at 570 nm; Control 1.14 nm. An outline of the steps:
as §1

Assay [7] relates to Enterococcus faecalis. Description: Effect (1 mM) on Enterococcus faecalis growth under stressing conditions; Expressed as absorbance (OD) at 570 nm; Control 1.16 nm. An outline of the steps: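 Enterococcus was grown aerobically in defined M9 medium made hyperosmotic with NaCl (0.3–0.5 M final, set by tolerance). Each betaine analogue was supplied at 1 mM. Yield was read as OD at 570 nm against an untreated control.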

In assay [8] the test system is Klebsiella pneumoniae. Description: Effect (1 mM) on Klebsiella pneumoniae growth under stressing conditions; Expressed as absorbance (OD) at 570 nm; Control 1.80 nm. In short, it runs like this:
as §1

In assay [9] the test system is Pseudomonas aeruginosa. Description: Effect (1 mM) on Pseudomonas aeruginosa growth under stressing conditions; Expressed as absorbance (OD) at 570 nm; Control 1.24 nm.
The subject of assay [10] is Enterobacter cloacae. Put plainly: Effect (1 mM) on Enterobacter cloacae growth under stressing conditions; Expressed as absorbance (OD) at 570 nm; Control 1.25 nm. In short, it runs like this: as §1
Assay [11] concerns Citrobacter freundii. Description: Effect (1 mM) on Citrobacter freundii growth under stressing conditions; Expressed as absorbance (OD) at 570 nm; Control 1.09 nm. An outline of the steps: as §1
Assay [12] has as its system Escherichia coli. Description: Effect (1 mM) on Escherichia coli growth under stressing conditions; Expressed as absorbance (OD) at 570 nm; Control 1.24 nm. In short, it runs like this:
as §1

Assay [13] relates to Brevibacterium linens. Description: Effect (1 mM) on Brevibacterium linens growth under stressing conditions; Expressed as absorbance (OD) at 570 nm; Control 1.76 nm.
Assay [14] relates to Salmonella enterica. Description: Effect (1 mM) on Salmonella enterica growth under stressing conditions; Expressed as absorbance (OD) at 570 nm; Control 1.23 nm. In short, it runs like this: as §1
For assay [15], the system named is Sinorhizobium meliloti. Description: Effect (1 mM) on Sinorhizobium meliloti growth under stressing conditions; Expressed as absorbance (OD) at 570 nm; Control 1.46 nm.

As for `C[N+](C)(CC(=O)O)Cc1ccccc1`, the Absorbance was 0.21 in [1]; 3.2 in assay [2]; 0.22 in assay [3]; 0.43 in [4]; 0.16 in [5]; 0.93 in assay [6]. Moreover, the Absorbance in assay [7] came to 1.24; in assay [8] it was 0.46; in assay [9], 0.06; in assay [10], 1.05; in [11], 1.32; in assay [12] it was 0.12. For the same compound, the results for the Absorbance in assay [13], in assay [14] and in [15] were 0.88, 1.24 and 2.3, respectively.

For the compound `C[N+](C)(CC(=O)O)Cc1ccccc1[N+](=O)[O-]`, the Absorbance in assay [1] worked out at 0.09; in assay [2], 3.06; in assay [3], 0.11; in [4] it was 0.26; in [5] it was 0.2; in assay [6], 0.72. Also, the Absorbance in [7] came to 1.3; in assay [8], 0.4; in assay [9] it was 0.11; in [10] it was 0.46; in assay [11], 0.06; in assay [12], 0.08. Further, the Absorbance in assay [13] was 1.52; in assay [14] it was 0.23; in assay [15] it was 1.9.

Regarding `C[N+](C)(CC(=O)O)Cc1ccc([N+](=O)[O-])cc1`, the Absorbance in assay [1] was 0.07; in [2], 0.18; in assay [3], 0.06; in assay [4] it was 0.33; in assay [5] it was 0.06; in assay [6], 0.19. The Absorbance was 1.23 in assay [7]; 0.23 in assay [8]; 0.16 in [9]; 0.24 in assay [10]; 0.03 in assay [11]; 0.09 in assay [12]. Further, the results for the Absorbance in assay [13], in [14] and in assay [15] were 1.74, 0.07 and 1.85, respectively.

On to `COc1cccc(C[N+](C)(C)CC(=O)O)c1`, for which the Absorbance in assay [1] was found to be 0.48; in assay [2] it was 3.2; in [3], 0.25; in assay [4] it was 0.63; in assay [5], 1.05; in [6] it was 1.16. The Absorbance in assay [7] came to 1.12; in [8] it was 0.7; in assay [9], 1.07; in assay [10] it was 1.11; in [11], 1.23; in assay [12] it was 0.18. The figures for the Absorbance in assay [13], in assay [14] and in assay [15] were 1.45, 1.11 and 1.7, respectively.
